Reference: ChEMBL document CHEMBL2046351, “Discovery of cyclic sulfone hydroxyethylamines as potent and selective β-site APP-cleaving enzyme 1 (BACE1) inhibitors: structure-based design and in vivo reduction of amyloid β-peptides” (J Med Chem, 2012)

What was measured:
Beta-secretase 1 = Beta-secretase 1 (Homo sapiens, UniProt P56817)
MDR1 (human) [1] = experiment: Apparent permeability across MDCK cells expressing human MDR1 at 5 uM after 2 hrs by LC-MS analysis; format: ADME, cell-based, Canis lupus familiaris; details: dog
Procedure, shortened: (§1)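 MDCK cells retrovirally transduced with human MDR1, seeded on transwells ≥3 days; bidirectional transport at 5 μM, 2 h, 37 °C, LC/MS quantitation. Papp = (dQ/dt)/(A·C0), A 0.11 cm2; ER = Papp B>A / Papp A>B. Means of at least three experiments.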

MDR1 (human) [2] = experiment: Efflux ratio of permeability from basolateral to apical over apical to basolateral side of MDCK cells expressing human MDR1 at 5 uM after 2 hrs by LC/MS analysis; format: ADME, cell-based, Canis lupus familiaris; details: dog
Procedure, shortened: as §1

Cathepsin D = Cathepsin D (Homo sapiens, UniProt P07339); experiment: Inhibition of human recombinant CatD using Mca-GKPILFFRLK(DNP)-dR-NH2 as substrate after 1 hr by fluorescence analysis
Chain of Cathepsin D (P07339 65-162 limits assumed): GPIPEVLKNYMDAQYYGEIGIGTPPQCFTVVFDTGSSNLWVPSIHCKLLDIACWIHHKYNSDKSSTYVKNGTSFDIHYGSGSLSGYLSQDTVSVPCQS
Chain of Cathepsin D (P07339 169-412 limits assumed): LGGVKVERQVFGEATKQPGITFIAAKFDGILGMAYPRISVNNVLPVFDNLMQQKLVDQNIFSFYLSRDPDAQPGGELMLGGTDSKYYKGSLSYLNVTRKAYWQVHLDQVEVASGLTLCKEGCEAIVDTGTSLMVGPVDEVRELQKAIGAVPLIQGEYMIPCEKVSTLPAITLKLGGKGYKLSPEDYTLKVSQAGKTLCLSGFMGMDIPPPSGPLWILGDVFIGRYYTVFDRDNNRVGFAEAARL

Cytochrome P450 3A4 = Cytochrome P450 3A4 (Homo sapiens, UniProt P08684); experiment: Inhibition of CYP3A4; format: ADME
Chain of Cytochrome P450 3A4 (P08684 whole entry): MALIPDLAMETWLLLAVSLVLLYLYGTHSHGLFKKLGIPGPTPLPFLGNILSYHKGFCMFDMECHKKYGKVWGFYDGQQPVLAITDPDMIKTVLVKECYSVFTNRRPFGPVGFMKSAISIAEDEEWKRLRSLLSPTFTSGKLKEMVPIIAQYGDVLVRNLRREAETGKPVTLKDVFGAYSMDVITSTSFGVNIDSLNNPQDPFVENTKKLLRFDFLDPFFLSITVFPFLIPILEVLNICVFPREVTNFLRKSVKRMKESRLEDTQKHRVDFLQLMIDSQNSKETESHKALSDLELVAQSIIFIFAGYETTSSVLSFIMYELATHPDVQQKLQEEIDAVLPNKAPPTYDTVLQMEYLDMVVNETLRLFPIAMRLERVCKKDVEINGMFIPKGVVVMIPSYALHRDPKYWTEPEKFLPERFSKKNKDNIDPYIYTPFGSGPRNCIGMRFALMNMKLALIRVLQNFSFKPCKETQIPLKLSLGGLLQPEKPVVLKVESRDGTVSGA

Chain of Beta-secretase 1 (P56817 whole entry): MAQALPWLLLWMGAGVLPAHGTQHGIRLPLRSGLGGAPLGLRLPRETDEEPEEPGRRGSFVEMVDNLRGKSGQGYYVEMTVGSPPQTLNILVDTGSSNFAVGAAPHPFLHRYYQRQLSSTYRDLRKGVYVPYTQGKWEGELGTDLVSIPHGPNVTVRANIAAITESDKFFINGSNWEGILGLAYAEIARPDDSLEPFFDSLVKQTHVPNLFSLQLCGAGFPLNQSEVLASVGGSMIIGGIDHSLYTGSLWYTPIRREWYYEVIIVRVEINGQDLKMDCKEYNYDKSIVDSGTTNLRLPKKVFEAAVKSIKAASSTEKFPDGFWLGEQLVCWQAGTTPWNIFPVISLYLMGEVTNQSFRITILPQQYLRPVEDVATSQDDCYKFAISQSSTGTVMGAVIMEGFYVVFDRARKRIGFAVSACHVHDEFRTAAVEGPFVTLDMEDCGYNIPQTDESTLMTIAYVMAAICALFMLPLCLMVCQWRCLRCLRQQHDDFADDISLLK

Row | SMILES | IC50 (Beta-secretase 1) [nM] | Papp at 2 h, 5 µM (MDR1 (human) [1]) [×10⁻⁶ cm/s] | efflux ratio at 2 h, 5 µM (MDR1 (human) [2]) | IC50 (Cathepsin D) [nM] | IC50 (Cytochrome P450 3A4) [nM]
1 | CC(C)(C)c1cccc(CN[C@H]2CS(=O)(=O)C[C@@H](Cc3cc(F)c(N)c(C4CC4)c3)[C@@H]2O)c1 | 94 | 16 | 3 | 1740 | 
2 | CC(C)(C)c1cccc(CN[C@H]2CS(=O)(=O)C[C@@H](Cc3ccc4[nH]ccc4c3)[C@@H]2O)c1 (racemic) | 2750 | 10 | 3 | 5530 | 
3 | CCOC[C@H](Oc1cc(C[C@@H]2CS(=O)(=O)C[C@H](NCc3cccc(C(C)(C)C)c3)[C@H]2O)cc(F)c1N)C(F)(F)F |  | 8 |  | 1230 | 
4 | CC(C)(C)c1cccc(CN[C@H]2CS(=O)(=O)C[C@@H](Cc3ccc4[nH]cc(CC(F)(F)F)c4c3)[C@@H]2O)c1 (racemic) | 120 | 2.5 | 7 | 1490 | 
5 | CC(C)(C)c1cccc(CN[C@H]2CS(=O)(=O)C[C@@H](Cc3cc(F)c4c(c3)C3(CCC(F)(F)CC3)CN4)[C@@H]2O)c1 (racemic) |  |  |  | 3530 | 
6 | CC(C)(C)c1cccc(CN[C@H]2CS(=O)(=O)C[C@@H](Cc3cc(F)c(N)c(-c4cc[nH]n4)c3)[C@@H]2O)c1 (racemic) | 28 | 20 | 17 | 600 | 
7 | CCCOc1cccc(C[C@@H]2CS(=O)(=O)C[C@H](NCc3cccc(C(C)(C)C)c3)[C@H]2O)c1 (relative stereo) | 670 | 2 | 1 | 290 | 
8 | CC(C)(C)c1cccc(CN[C@H]2CS(=O)(=O)C[C@@H](Cc3cc(F)c(N)c(OC4COC4)c3)[C@@H]2O)c1 |  | 23 |  | 1150 | 
9 | CC(C)(C)c1cccc(CN[C@H]2CS(=O)(=O)C[C@@H](Cc3ccc(N)c(OC(F)(F)F)c3)[C@@H]2O)c1 (racemic) | 130 | 15 | 2 | 7990 | 
10 | CCc1c[nH]c2ccc(C[C@@H]3CS(=O)(=O)C[C@H](NCc4cccc(C(C)(C)C)c4)[C@H]3O)cc12 (racemic) | 200 |  |  | 2480 | 
11 | CC(F)(F)c1cccc(CN[C@H]2CS(=O)(=O)C[C@@H](Cc3cc(F)c(N)c(Br)c3)[C@@H]2O)c1 |  | 28 | 4 | 4160 | 
12 | CC(C)(C)c1cccc(CN[C@H]2CS(=O)(=O)C[C@@H](Cc3ccc(N)nc3)[C@@H]2O)c1 (racemic) | 1620 | 17.4 | 16 | > 10000 | 
13 | CC(C)(C)c1cccc(CN[C@H]2CS(=O)(=O)C[C@@H](Cc3cc(F)c(N)c(OCCC(F)(F)F)c3)[C@@H]2O)c1 | 75 | 12 | 4 | 2400 | 
14 | CC(C)(C)c1cccc(CN[C@H]2CS(=O)(=O)C[C@@H](Cc3cc(F)c4c(c3)C3(CCC3)CN4)[C@@H]2O)c1 (racemic) | 560 | 6 | 3 | 80 | 
15 | CC(C)(C)c1cccc(CN[C@H]2CS(=O)(=O)C[C@@H](Cc3cc(O)c(N)c(F)c3)[C@@H]2O)c1 | 120 | 14 | 27 | 540 | 
16 | CC(C)(CO)c1cccc(CN[C@H]2CS(=O)(=O)C[C@@H](Cc3cc(F)c(N)c(OC(C(F)(F)F)C(F)(F)F)c3)[C@@H]2O)c1 | 2 | 12 | 35 | 600 | 800
17 | Nc1c(F)cc(C[C@@H]2CS(=O)(=O)C[C@H](NCc3cccc(OC(F)(F)F)c3)[C@H]2O)cc1OC(C(F)(F)F)C(F)(F)F | 44 | 12 | 6 | 2530 | 9200
18 | CC(C)(C)Cc1cc(CN[C@H]2CS(=O)(=O)C[C@@H](Cc3cc(F)c(N)c(OC(C(F)(F)F)C(F)(F)F)c3)[C@@H]2O)no1 | 7 | 20 | 8 | 510 | 400
19 | C[C@@H](Oc1cc(C[C@@H]2CS(=O)(=O)C[C@H](NCc3cccc(C(C)(C)C)c3)[C@H]2O)cc(F)c1N)C(F)(F)F | 3 | 10 | 5 | 480 | 
20 | CC(C)(C)c1cccc(CN[C@H]2CS(=O)(=O)C[C@@H](Cc3cc(F)c(N)c(-c4ccoc4)c3)[C@@H]2O)c1 | 150 | 3 | 2 | 510 | 
21 | CC(C)(C)Cn1cc(CN[C@H]2CS(=O)(=O)C[C@@H](Cc3cc(F)c(N)c(OC(C(F)(F)F)C(F)(F)F)c3)[C@@H]2O)cn1 | 36 | 16 | 46 | 2810 | 6700
22 | CC(C)(C)c1cccc(CN[C@H]2CS(=O)(=O)C[C@@H](Cc3ccc4[nH]ncc4c3)[C@@H]2O)c1 (racemic) | 1450 | 23 | 11 | 3750 | 

Row | SMILES | IC50 (Beta-secretase 1) [nM] | Papp at 2 h, 5 µM (MDR1 (human) [1]) [×10⁻⁶ cm/s] | efflux ratio at 2 h, 5 µM (MDR1 (human) [2]) | IC50 (Cathepsin D) [nM] | IC50 (Cytochrome P450 3A4) [nM]
23 | CN(C)CC(=O)Nc1ccc(C[C@@H]2CS(=O)(=O)C[C@H](NCc3cccc(C(C)(C)C)c3)[C@H]2O)cc1F |  | 6 |  | > 10000 | 
24 | CC(C)(C)c1cccc(CN[C@H]2CS(=O)(=O)C[C@@H](Cc3cc(F)c(N)c(C[C@H](O)C(F)(F)F)c3)[C@@H]2O)c1 |  | 13 |  | 1050 | 
25 | CC(C)(C)c1cccc(CN[C@H]2CS(=O)(=O)C[C@@H](Cc3cc(F)c(N)c(CCC(F)(F)F)c3)[C@@H]2O)c1 | 130 | 11 | 3 | 980 | 
26 | CO[C@@H](Cc1cc(C[C@@H]2CS(=O)(=O)C[C@H](NCc3cccc(C(C)(C)C)c3)[C@H]2O)cc(F)c1N)C(F)(F)F |  | 9 |  | 1140 | 
27 | CC(C)(C)O[C@H]1C[C@@H]1CN[C@H]1CS(=O)(=O)C[C@@H](Cc2cc(F)c(N)c(OC(C(F)(F)F)C(F)(F)F)c2)[C@@H]1O (mixture of isomers) | > 10000 |  | 4 | 3710 | 
28 | CCc1cc(C[C@@H]2CS(=O)(=O)C[C@H](NCc3cccc(C(C)(C)C)c3)[C@H]2O)cc(F)c1N | 870 | 23 | 2 | 2000 | 
29 | CCc1cc(C[C@@H]2CS(=O)(=O)C[C@H](NCc3cccc(C(C)(C)C)c3)[C@H]2O)cc(F)c1NC(=O)CN(C)C |  | 13 |  | > 10000 | 
30 | CC(C)(C)c1cccc(CN[C@H]2CS(=O)(=O)C[C@@H](Cc3cc(F)c(N)c(OCCF)c3)[C@@H]2O)c1 | 43 | 26 | 16 | 2000 | 
31 | CC(C)(C)c1cccc(CN[C@H]2CS(=O)(=O)C[C@@H](Cc3cc(F)c(N)c(OC4CCC4)c3)[C@@H]2O)c1 | 11 | 6 | 3 | 390 | 
32 | CCCc1n[nH]c2ccc(C[C@@H]3CS(=O)(=O)C[C@H](NCc4cccc(C(C)(C)C)c4)[C@H]3O)cc12 (racemic) | 220 | 30 | 49 | 1630 | 
33 | CCCc1cc(C[C@@H]2CS(=O)(=O)C[C@H](NCc3cccc(C(C)(C)C)c3)[C@H]2O)cc(F)c1N | 130 | 7 | 2 | 1390 | 
34 | Nc1c(F)cc(C[C@@H]2CS(=O)(=O)C[C@H](N)[C@H]2O)cc1OC(C(F)(F)F)C(F)(F)F | > 10000 | 13 | 17 | > 10000 | 
35 | COCCOc1cc(C[C@@H]2CS(=O)(=O)C[C@H](NCc3cccc(C(C)(C)C)c3)[C@H]2O)cc(F)c1N |  | 25 |  | 3980 | 
36 | CCOC[C@@H](Oc1cc(C[C@@H]2CS(=O)(=O)C[C@H](NCc3cccc(C(C)(C)C)c3)[C@H]2O)cc(F)c1N)C(F)(F)F |  | 11 |  | 230 | 
37 | CC(C)(C)c1cccc(CN[C@H]2CS(=O)(=O)C[C@@H](Cc3cc(F)c(N)c(-c4ccco4)c3)[C@@H]2O)c1 | 79 | 2 | 2 | 360 | 
38 | CC(C)(C)c1cccc(CN[C@H]2CS(=O)(=O)C[C@@H](Cc3ccc(N)c(OCC(F)(F)F)c3)[C@@H]2O)c1 | 36 | 23 | 3 | 4370 | 
39 | COCCOC[C@@H](Oc1cc(C[C@@H]2CS(=O)(=O)C[C@H](NCc3cccc(C(C)(C)C)c3)[C@H]2O)cc(F)c1N)C(F)(F)F |  | 12 |  | 250 | 
40 | CC(C)(C)c1cccc(CN[C@H]2CS(=O)(=O)C[C@@H](Cc3ccc4[nH]cc(CC(F)F)c4c3)[C@@H]2O)c1 (racemic) |  | 6 | 8 | 1220 | 
41 | CCCOc1cc(CC2CS(=O)(=O)CC(NCc3cccc(C(C)(C)C)c3)[C@H]2O)cc(F)c1N (single isomer, unassigned) | 56 | 7 | 3 | 2220 | 
42 | CC(C)Oc1cc(C[C@@H]2CS(=O)(=O)C[C@H](NCc3cccc(C(C)(C)C)c3)[C@H]2O)cc(F)c1N | 43 | 14 | 3 | 2220 | 
43 | CC1(C)OCc2ccc(CN[C@H]3CS(=O)(=O)C[C@@H](Cc4cc(F)c(N)c(OC(C(F)(F)F)C(F)(F)F)c4)[C@@H]3O)cc21 |  | 21 |  | 1510 | 700
